ChEMBL document CHEMBL4513216, “Probing the Open Global Health Chemical Diversity Library for Multistage-Active Starting Points for Next-Generation Antimalarials” (ACS Infect Dis, 2020)

Test: Toxicity liver stage against HepG2, at 10uM
Format: cell-based
Set-up: test concentration 10 uM, cell line HepG2-A16-CD81EGFP
Settings: human, HepG2-A16-CD81EGFP cells; read-out: INHIBITION
Outline: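 Uninfected HepG2-A16-CD81EGFP cells, 3 × 10^3 per well, 1536-well, plated on prespotted compound at 10 μM final, parasite-free screening media added to match infected plates; puromycin 10 μM positive, DMSO 0.5% negative; run in parallel with 48 h PbLuc assay at 37 °C, 5% CO2; viability by CellTiter-Glo luminescence, normalized to controls.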

In order of rising cytotoxicity at 10 µM:
1. O=S(=O)(C1CC1)N1C[C@@H]2CN(Cc3cccs3)CCO[C@@H]2C1  -134%
2. CCCS(=O)(=O)N1C[C@@H]2C[C@H](C(=O)Nc3cccnc3)[C@H](C1)O2  -78.8%
3. N#Cc1cccc(C(=O)N2CC[C@H]3[C@H]2CCN3CC2CCOCC2)c1  -77%
4. Cn1ncc2c1C(COCC1CC1)CN(C(=O)c1cscn1)C2 (centres undefined)  -76%
5. Cc1ccccc1C(=O)N1CC[C@@H](N(C)C)[C@@H]1Cc1cnn(C)c1  -71%
6. CN(C)c1nc2c(c(NCc3cc(O)ncn3)n1)CCCC2  -12.4%
7. Cc1nc(C)n(CC2CCCN2Cc2cn3ccsc3n2)n1 (centres undefined)  -10.7%
8. CC(=O)N1CCN(C[C@H]2CC[C@@H](Cc3ccc4ncccc4c3)O2)CC1  -9.14%
9. CN(CCn1ccc2ccccc21)C(=O)CS(C)(=O)=O  -8.14%
10. c1ccc(CN2CCc3c(CNc4nccs4)n[nH]c3C2)nc1  -7.04%
11. C[C@@H]1CN(C2(C(=O)N3CC[C@H](O)C3)Cc3ccccc3C2)C[C@H](C)O1  -5.19%
12. COc1ccc(C(=O)NCCCNc2ccc(C(F)(F)F)cn2)cc1  -3.87%
13. COCC1CC2(CCN(Cc3ccc(OC)cc3)CC2)CN1C(C)C (centres undefined)  -3.68%
14. Cc1cnc(N2CCCOC(CN3CCCCC3)C2)nc1 (centres undefined)  -3.54%
15. COC(=O)[C@H]1C[C@@H](O)CCN1S(=O)(=O)c1ccc(F)cc1F  -3.01%
16. CCCc1nc(CN2CCN(CC(O)c3ccccc3)CC2)no1 (centres undefined)  -2.89%
17. Cn1nc2c(cc1=O)CN(Cc1nc(C(C)(C)C)no1)CC2  -2.86%
18. COCCCN(Cc1ccccn1)Cc1ccnn1C1CCCCO1 (centres undefined)  -2.66%
19. CCCn1ncc(C(=O)NC2CCN(CC3CCCO3)CC2)c1C (centres undefined)  -2.43%
20. Cc1cccc(-n2cnnc2CCCN2CCOCC2)c1  -2.42%
21. CC(C)N1CCc2c(CN(C)Cc3ccco3)cncc2C1  -2.39%
22. CCN1CC(CN(C)Cc2nc(-c3ccc(F)cc3)oc2C)CC1=O (centres undefined)  -2.22%
23. CC(=O)Nc1ccc(CN(C)Cc2snnc2C)cc1  -2.17%
24. CC(=O)c1ccc(N2CCC3(CC2)CC(=O)N(C)C3)nc1  -1.66%
25. Cc1nn(C)c2nc(N(Cc3cnn(C)c3)C3CCCCC3)sc12  -1.24%
26. CSCc1noc(CN2CCC3(CC2)CC(=O)N(CC=C(C)C)C3)n1  -0.589%
27. c1ccc(C2CCCN2Cc2nc(-c3cnccn3)no2)nc1 (centres undefined)  -0.5%
28. c1cncc(OC[C@@]23CCC[C@@H]2CN(C2CCOCC2)C3)c1  -0.0916%
29. CCn1ccnc1CN(C)CC1CCCN1c1cccnn1 (centres undefined)  -0.0722%
30. Cc1nccn1CCN(C)C(=O)C1CCCN(C2CCOCC2)C1 (centres undefined)  0.417%
31. O=C(O)c1csc(NCCc2ccccc2)n1  0.501%
32. CC(=O)N1CCCC1c1cc(N2CCN(C3CCCC3)CC2)cc(C)n1 (centres undefined)  1.18%
33. Cn1ccnc1SCCNC1CCN(c2nc3ccccc3s2)CC1  2.05%
34. N[C@H]1CN(C(=O)c2ccc3[nH]c(=O)c(=O)[nH]c3c2)C[C@@H]1c1ccccc1  2.19%
35. Cc1ncsc1CN1C[C@@H]2CCCO[C@@H]2[C@H](Nc2ccccn2)C1  2.31%
36. Cc1noc(C)c1CN1CCO[C@H]2[C@H](Oc3ncccc3F)CC[C@@H]21  2.93%
37. C1CCN(CCO[C@@H]2CC[C@H]3[C@H]2OCCN3CC2CCOCC2)C1  2.98%
38. Cn1ccnc1N1CCN(C(=O)Cc2ccccc2)CC1  3.13%
39. CC(C)(NC(=O)C1CCCN(C2CCCC2)C1)c1nnc(N)s1 (centres undefined)  3.27%
40. CC(C)N(C)Cc1cnc2n1CCN(C(=O)NC1CCCC1)C2  4.14%
41. Cc1occc1C(=O)N1CCO[C@H]2[C@H](OCc3cccnc3)CC[C@@H]21  4.84%
42. COc1ccc(C[C@H]2CN(C(=O)c3ccncc3)CC[C@@H]2OC)cc1  5.75%
43. CC1(C)CN(C(=O)CC2CCS(=O)(=O)CC2)C[C@]1(C)O  5.91%
44. COCCCNC(=O)CN1CCCC1c1c(C)nn(C)c1Cl (centres undefined)  6.69%
45. Cc1nc2c(c(NC(C)C)n1)CCN(C(=O)c1cc[nH]n1)CC2  6.71%
46. Cc1cnc(C)c(N2CCCC(CO)(Cc3cccc(Cl)c3)C2)n1 (centres undefined)  7.78%
47. NC(=O)Cn1ccnc1C1CCCN(Cc2cccc(Cl)c2F)C1 (centres undefined)  7.81%
48. CN1C(Cn2cccn2)C[C@@H]2CN(Cc3cccnc3)CC[C@@H]21 (some centres undefined)  8.01%
49. CN1C[C@@H]2COC[C@]2(C(=O)NCCc2cccs2)C1  8.1%
50. COc1ccc(F)c(CN2CCCC(O)(CNCc3ccoc3)C2=O)c1 (centres undefined)  10.9%
51. COc1ccc(CN(C)[C@@H]2COC[C@H]2c2ccc(F)cc2)cc1  10.9%
52. c1cnc(N2CC[C@@H]3O[C@@H](COCc4cccnc4)CC[C@@H]32)nc1  11.2%
53. CCn1nc(C)c(-c2cncn2Cc2ccccc2CN(C)C)c1C  12.4%
54. CC(C)n1cc(-c2c(C#N)c(N)nc3c2COCC3)cn1  17.2%
